Screening data as filed in PubChem BioAssay.
An excerpt weighted towards active compounds, which were near 0.19% of everything screened.
GASC1 inh – inhibitors of human demethylase GASC-1 KDM4C; Q9H3R0; GST-KDM4C 2-372, H3K9me3 peptide, LANCE TR-FRET; inhibition, % at 12.5 µM; 96,000 compounds, 0.15% hits;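 active = mean replicate inhibition above about 25%, with at least 55% of replicates also reaching it, limit read from the data, passing the limit was not always enough; inconclusive = only one of those two conditions met; inactive = neither condition met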
Target sequence (Q9H3R0 2-372 limits assumed): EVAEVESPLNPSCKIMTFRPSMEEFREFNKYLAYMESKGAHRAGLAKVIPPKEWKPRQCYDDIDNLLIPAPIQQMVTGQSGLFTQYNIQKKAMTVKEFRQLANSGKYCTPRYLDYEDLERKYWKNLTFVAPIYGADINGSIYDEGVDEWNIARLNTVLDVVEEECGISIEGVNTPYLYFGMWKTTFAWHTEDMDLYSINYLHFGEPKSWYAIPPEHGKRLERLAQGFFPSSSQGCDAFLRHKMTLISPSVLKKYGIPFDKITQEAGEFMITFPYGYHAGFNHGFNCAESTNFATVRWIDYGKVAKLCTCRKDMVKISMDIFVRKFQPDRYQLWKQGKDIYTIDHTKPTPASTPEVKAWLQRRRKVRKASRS
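Test system: N-terminal GST-fused human GASC-1 (KDM4C) fragment, residues 2-372; quantity: GASC-1 enzyme at 10 nM final in reaction; dosing: single dose; schedule: 30 min demethylation and 1 h detection at room temperature; signal: LANCE TR-FRET, excitation 340 nm, emissions 618 and 671 nm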
IDH1 mut inh – IDH1 R132H (human) inhibition; AID 624101; 70,000 compounds, 0.18% hits; inhibition, % at 10 µM; IDH1 R132H reductase, diaphorase/resazurin fluorescence, 60 min; in the data active = inhibition above about 34%; inconclusive = no clear call, values can overlap the other calls; inactive = below about 11%;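 note: 0% = DMSO and 100% = no enzyme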
* = called active by the depositor; ? = inconclusive; nt = no result shown; ! = a repeat was not active.

SMILES	GASC1 inh	IDH1 mut inh
CC(C)CC#Cc1ccc2c(c1)O[C@@H](CN(C)C(=O)Cc1cccnc1)[C@@H](C)CN([C@@H](C)CO)S2(=O)=O	0	13
C[C@H](CO)N1C[C@H](C)[C@@H](CN(C)Cc2ccccn2)Oc2ncc(C#CC3(O)CCCC3)cc2C1=O	41*	2
O=C(Nc1ccc(Cl)cc1)N[C@H]1CC[C@H](CCNC(=O)c2ccccc2F)O[C@H]1CO	40*	43*
CC=Cc1ccc2n(c1=O)C[C@H]1[C@H](CO)[C@@H](C(=O)NCc3ccccc3)N(C)[C@@H]21 (mixture of isomers)	4	nt
CCCNC(=O)C[C@@H]1C[C@H]2c3cc(NC(=O)CN(C)C)ccc3O[C@H]2[C@H](CO)O1	40*	45*
O=C(C[C@@H]1C[C@H]2c3cc(NC(=O)NC4CCCCC4)ccc3O[C@H]2[C@H](CO)O1)NCc1ccccn1	88*	102*
COc1cccc(NC(=O)N[C@@H]2C=C[C@@H](CC(=O)N3CCCCC3)O[C@@H]2CO)c1	34*	nt
COCC(=O)N(C)C[C@H]1Oc2ncc(C#CC(C)(C)O)cc2C(=O)N([C@H](C)CO)C[C@H]1C	0	0
CO[C@H]1CN(C)C(=O)c2cc(NC(=O)c3cnccn3)ccc2OC[C@H](C)N(CC2CC2)C[C@@H]1C	-1	nt
CN(C)c1ccc2c(c1)[C@@H]1C[C@@H](CC(=O)N3CCc4ccccc4C3)O[C@@H](CO)[C@@H]1O2	10	-1
CO[C@@H]1CN(C)C(=O)c2ccc(NC(=O)C3CCC3)cc2OC[C@@H](C)N(Cc2nccs2)C[C@@H]1C	0	0
C[C@@H]1CN([C@@H](C)CO)S(=O)(=O)c2ccc(C#Cc3ccncc3)cc2O[C@H]1CN(C)S(=O)(=O)c1ccccc1	-7	0
CC(C)NC(=O)N(C)C[C@H]1Oc2cc(-c3cccnc3)ccc2S(=O)(=O)N([C@H](C)CO)C[C@@H]1C	1	3
CNC[C@H]1OCCCC[C@H](C)Oc2ccc(NS(=O)(=O)c3ccc(F)cc3)cc2C(=O)N([C@H](C)CO)C[C@@H]1C	2	nt
CN(C)c1ccc2c(c1)[C@H]1C[C@@H](CC(=O)NCc3ccccn3)O[C@@H](CO)[C@H]1O2	13	-3
C[C@H]1CN([C@@H](C)CO)C(=O)c2cc(C#Cc3ccccc3)cnc2O[C@@H]1CN(C)CC1CCOCC1	1	-1
C[C@@H]1CCCCO[C@H](CN(C)Cc2ccncc2)[C@H](C)CN([C@@H](C)CO)C(=O)c2cc(NC(=O)CCC(F)(F)F)ccc2O1	34*	75*
COc1ccccc1-c1ccc2c(c1)O[C@@H](CN(C)C(=O)c1ccncc1)[C@@H](C)CN([C@H](C)CO)S2(=O)=O	0	-4
CCCC#Cc1ccc2c(c1)O[C@H](CN(C)C)[C@@H](C)CN([C@@H](C)CO)S2(=O)=O	0	-1
Cc1ccc(S(=O)(=O)N[C@H]2CC[C@H](CC(=O)N3CCC(Cc4ccccc4)CC3)O[C@@H]2CO)cc1	-2	0
C[C@@H]1CN([C@@H](C)CO)C(=O)Cc2cc(NC(=O)Cn3cnnn3)ccc2O[C@H]1CN(C)Cc1ccc(C(F)(F)F)cc1	?	74*
CN(C)c1ccc2c(c1)[C@H]1C[C@H](CC(=O)NCc3ccccn3)O[C@H](CO)[C@H]1O2	34*	-3
Cc1noc(C)c1NC(=O)Nc1ccc2c(c1)C(=O)N([C@H](C)CO)C[C@@H](C)[C@H](CN(C)S(C)(=O)=O)O2	2	-3
CCCNC(=O)C[C@@H]1C[C@H]2c3cc(N(C)C)ccc3O[C@H]2[C@@H](CO)O1	28*	-3
CCN(Cc1ccccc1)C(=O)CSC1=Nc2ccccc2C2=NC(c3ccccc3)C(=O)N12 (centres undefined)	nt	-1
SMILES	GASC1 inh	IDH1 mut inh
CN(C)c1ccc2c(c1)[C@H]1C[C@H](CC(=O)N3CCCCC3)O[C@H](CO)[C@H]1O2	31*	nt
C[C@H](CO)N1C[C@H](C)[C@H](CN(C)C(=O)C2CCCCC2)Oc2cc(-c3cncnc3)ccc2S1(=O)=O	0	nt
C[C@@H]1CCCCO[C@@H](CN(C)C(=O)CCC(F)(F)F)[C@@H](C)CN([C@H](C)CO)C(=O)c2cc(NS(=O)(=O)c3ccccc3)ccc2O1	-3	-2
C[C@@H]1CCCCO[C@H](CN(C)C(=O)CCC(F)(F)F)[C@H](C)CN([C@@H](C)CO)C(=O)c2cc(NS(=O)(=O)c3ccccc3)ccc2O1	-2	91*
O=C(Nc1ccc(Cl)cc1)N[C@H]1CC[C@@H](CCNC(=O)c2ccccc2F)O[C@H]1CO	nt	-1
C/C=C/c1ccc2c(c1)O[C@H](CN(C)CCC)[C@H](C)CN([C@H](C)CO)S2(=O)=O	43*	84*
Cc1noc(C)c1S(=O)(=O)Nc1ccc2c(c1)CC(=O)N([C@@H](C)CO)C[C@@H](C)[C@@H](CN(C)S(=O)(=O)c1cccs1)O2	-1	nt
CN([NH2+][O-])c1cc(O)ccc1O	nt	69*
CCC(=O)N[C@@H]1CC[C@H](CCn2cc(-c3cccc(OC)c3)nn2)O[C@@H]1CO	29*	0
CN(C)c1ccc2c(c1)[C@@H]1C[C@H](CC(=O)N3CCc4ccccc4C3)O[C@H](CO)[C@@H]1O2	24	-3
CN(C)C(=O)c1cccc(-c2ccccc2[C@H]2[C@H](C#N)N(C(=O)C3CCCCC3)[C@H]2CO)c1	0	nt
COCCNC(=O)C[C@H]1C[C@@H]2c3cc(N(C)C)ccc3O[C@@H]2[C@@H](CO)O1	46*	-13
O=C(Nc1cc(F)ccc1F)N1CCCCN2[C@@H](CO)[C@@H](c3ccc(-c4ccccc4)cc3)[C@@H]2C1	-2	nt
C[C@H](CO)N1C[C@H](C)[C@@H](CN(C)C(=O)c2cccnc2)Oc2cc(C#CC3CC3)ccc2S1(=O)=O	16	42*
COc1cccc(C(=O)N2C[C@@H]3[C@H](c4ccccc42)[C@H](CO)N3C(=O)c2ccccc2)c1	1	nt
CN(C)c1ccc2c(c1)[C@@H]1C[C@@H](CC(=O)NCC3CC3)O[C@@H](CO)[C@@H]1O2	32*	-12
O=C(N[C@H]1CC[C@H](CCn2cc(-c3ccccc3)nn2)O[C@@H]1CO)c1cnccn1	1	0
C[C@@H]1CN([C@@H](C)CO)C(=O)c2cc(NC(=O)CCC(F)(F)F)ccc2O[C@@H](C)CCCCO[C@@H]1CN(C)Cc1ccncc1	-1	nt
COCCNC(=O)C[C@@H]1C[C@H]2c3cc(NC(=O)CN(C)C)ccc3O[C@H]2[C@@H](CO)O1	0	0
C[C@H]1CCCCO[C@@H](CN(C)CC2CCCCC2)[C@@H](C)CN([C@@H](C)CO)C(=O)c2cc(NC(=O)C3CCCCC3)ccc2O1	0	1
COc1ccc(C#Cc2ccc3c(c2)[C@H]2[C@H](CCN2S(=O)(=O)c2ccccc2F)[C@H](CO)N3C)cc1	0	nt
O=S(=O)(NC1CCN(Cc2ccc(OCCO)cc2)CC1)c1cc(Cl)ccc1Cl	nt	37*
CC(C)CC#Cc1ccc2c(c1)O[C@H](CN(C)C(=O)Cc1cccnc1)[C@@H](C)CN([C@@H](C)CO)S2(=O)=O	3	54*
CC(C)CC#Cc1ccc2c(c1)O[C@H](CN(C)C(=O)Cc1cccnc1)[C@H](C)CN([C@H](C)CO)S2(=O)=O	2	52*
COc1cccc(-c2cn(CC[C@H]3CC[C@H](NC(=O)CC4CC4)[C@H](CO)O3)nn2)c1	0	0
C[C@@H]1CN([C@@H](C)CO)C(=O)Cc2cc(NC(=O)CCC(F)(F)F)ccc2O[C@@H]1CN(C)S(=O)(=O)c1cn(C)cn1	3	2
